Experimental data published in publication PMC4586255 (DNA repair, 2010).
Substitutions are numbered along the chain they refer to. In names and notes the source's numbering stands.

B1: YFP-hEXO1-Q788A;L791A: PIP-box mutant of YFP-hEXO1 (protein, UniProt Q9UQ84 1-846, looked up, variant Q788A L791A)
Exonuclease 1: MGIQGLLQFIKEASEPIHVRKYKGQVVAVDTYCWLHKGAIACAEKLAKGEPTDRYVGFCMKFVNMLLSHGIKPILVFDGCTLPSKKEVERSRRERRQANLLKGKQLLREGKVSEARECFTRSINITHAMAHKVIKAARSQGVDCLVAPYEADAQLAYLNKAGIVQAIITEDSDLLAFGCKKVILKMDQFGNGLEIDQARLGMCRQLGDVFTEEKFRYMCILSGCDYLSSLRGIGLAKACKVLRLANNPDIVKVIKKIGHYLKMNITVPEDYINGFIRANNTFLYQLVFDPIKRKLIPLNAYEDDVDPETLSYAGQYVDDSIALQIALGNKDINTFEQIDDYNPDTAMPAHSRSHSWDDKTCQKSANVSSIWHRNYSPRPESGTVSDAPQLKENPSTVGVERVISTKGLNLPRKSSIVKRPRSAELSEDDLLSQYSLSFTKKTKKNSSEGNKSLSFSEVFVPDLVNGPTNKKSVSTPPRTRNKFATFLQRKNEESGAVVVPGTRSRFFCSSDSTDCVSNKVSIQPLDETAVTDKENNLHESEYGDQEGKRLVDTDVARNSSDDIPNNHIPGDHIPDKATVFTDEESYSFESSKFTRTISPPTLGTLRSCFSWSGGLGDFSRTPSPSPSTALQQFRRKSDSPTSLPENNMSDVSQLKSEESSDDESHPLREEACSSQSQESGEFSLQSSNASKLSQCSSKDSDSEESDCNIKLLDSQSDQTSKLRLSHFSKKDTPLRNKVPGLYKSSSADSLSTTKIKPLGPARASGLSKKPASIQKRKHHNAENKPGLAIKANELWKNFGFKKDSEKLPPCKKPLSPVRDNIQLTPEAEEDIFNKPECGRVQRAIFQ
modifications: N-terminal YFP tag
B2: YFP-hEXO1-Q285A;F288A: putative PIP-box substitution variant of YFP-hEXO1 (protein, UniProt Q9UQ84 1-846, looked up, variant Q285A F288A)
Exonuclease 1: B1 Exonuclease 1 with Q285A, F288A, A788Q, A791L
modifications: YFP tag
B3: YFP-hEXO1-Q154A;Y157A: putative PIP-box substitution variant of YFP-hEXO1 (protein, UniProt Q9UQ84 1-846, looked up, variant Q154A Y157A)
Exonuclease 1: B1 Exonuclease 1 with Q154A, Y157A, A788Q, A791L
modifications: N-terminal YFP tag
B4: YFP-hEXO1-C508X: COOH-terminally truncated version of YFP-hEXO1 (protein, UniProt Q9UQ84 1-507, looked up, fragment)
chain: MGIQGLLQFIKEASEPIHVRKYKGQVVAVDTYCWLHKGAIACAEKLAKGEPTDRYVGFCMKFVNMLLSHGIKPILVFDGCTLPSKKEVERSRRERRQANLLKGKQLLREGKVSEARECFTRSINITHAMAHKVIKAARSQGVDCLVAPYEADAQLAYLNKAGIVQAIITEDSDLLAFGCKKVILKMDQFGNGLEIDQARLGMCRQLGDVFTEEKFRYMCILSGCDYLSSLRGIGLAKACKVLRLANNPDIVKVIKKIGHYLKMNITVPEDYINGFIRANNTFLYQLVFDPIKRKLIPLNAYEDDVDPETLSYAGQYVDDSIALQIALGNKDINTFEQIDDYNPDTAMPAHSRSHSWDDKTCQKSANVSSIWHRNYSPRPESGTVSDAPQLKENPSTVGVERVISTKGLNLPRKSSIVKRPRSAELSEDDLLSQYSLSFTKKTKKNSSEGNKSLSFSEVFVPDLVNGPTNKKSVSTPPRTRNKFATFLQRKNEESGAVVVPGTRSRFF
modifications: N-terminal YFP tag
B5: hMLH1: fusion protein, CFP or YFP tagged MMR protein (protein)
chain: MSFVAGVIRRLDETVVNRIAAGEVIQRPANAIKEMIENCLDAKSTSIQVIVKEGGLKLIQIQDNGTGIRKEDLDIVCERFTTSKLQSFEDLASISTYGFRGEALASISHVAHVTITTKTADGKCAYRASYSDGKLKAPPKPCAGNQGTQITVEDLFYNIATRRKALKNPSEEYGKILEVVGRYSVHNAGISFSVKKQGETVADVRTLPNASTVDNIRSIFGNAVSRELIEIGCEDKTLAFKMNGYISNANYSVKKCIFLLFINHRLVESTSLRKAIETVYAAYLPKNTHPFLYLSLEISPQNVDVNVHPTKHEVHFLHEESILERVQQHIESKLLGSNSSRMYFTQTLLPGLAGPSGEMVKSTTSLTSSSTSGSSDKVYAHQMVRTDSREQKLDAFLQPLSKPLSSQPQAIVTEDKTDISSGRARQQDEEMLELPAPAEVAAKNQSLEGDTTKGTSEMSEKRGPTSSNPRKRHREDSDVEMVEDDSRKEMTAACTPRRRIINLTSVLSLQEEINEQGHEVLREMLHNHSFVGCVNPQWALAQHQTKLYLLNTTKLSEELFYQILIYDFANFGVLRLSEPAPLFDLAMLALDSPESGWTEEDGPKEGLAEYIVEFLKKKAEMLADYFSLEIDEEGNLIGLPLLIDNYVPPLEGLPIFILRLATEVNWDEEKECFESLSKECAMFYSIRKQYISEESTLSGQQSEVPGSIPNSWKWTVEHIVYKALRSHILPPKHFTEDGNILQLANLPDLYKVFERC
modifications: left off: GST, end not stated, kept
B6: YFP-hEXO1-S598X: COOH-terminally truncated version of YFP-hEXO1 (protein, UniProt Q9UQ84 1-597, looked up, fragment)
chain: MGIQGLLQFIKEASEPIHVRKYKGQVVAVDTYCWLHKGAIACAEKLAKGEPTDRYVGFCMKFVNMLLSHGIKPILVFDGCTLPSKKEVERSRRERRQANLLKGKQLLREGKVSEARECFTRSINITHAMAHKVIKAARSQGVDCLVAPYEADAQLAYLNKAGIVQAIITEDSDLLAFGCKKVILKMDQFGNGLEIDQARLGMCRQLGDVFTEEKFRYMCILSGCDYLSSLRGIGLAKACKVLRLANNPDIVKVIKKIGHYLKMNITVPEDYINGFIRANNTFLYQLVFDPIKRKLIPLNAYEDDVDPETLSYAGQYVDDSIALQIALGNKDINTFEQIDDYNPDTAMPAHSRSHSWDDKTCQKSANVSSIWHRNYSPRPESGTVSDAPQLKENPSTVGVERVISTKGLNLPRKSSIVKRPRSAELSEDDLLSQYSLSFTKKTKKNSSEGNKSLSFSEVFVPDLVNGPTNKKSVSTPPRTRNKFATFLQRKNEESGAVVVPGTRSRFFCSSDSTDCVSNKVSIQPLDETAVTDKENNLHESEYGDQEGKRLVDTDVARNSSDDIPNNHIPGDHIPDKATVFTDEESYSFESSKFTRTI
modifications: N-terminal YFP tag
B7: hEXO1-S702X; Δ423–507: truncated from amino acid 702 with internal deletion between amino acids 423 and 507; depleted of two hMLH1 interaction regions (protein)
chain: MGIQGLLQFIKEASEPIHVRKYKGQVVAVDTYCWLHKGAIACAEKLAKGEPTDRYVGFCMKFVNMLLSHGIKPILVFDGCTLPSKKEVERSRRERRQANLLKGKQLLREGKVSEARECFTRSINITHAMAHKVIKAARSQGVDCLVAPYEADAQLAYLNKAGIVQAIITEDSDLLAFGCKKVILKMDQFGNGLEIDQARLGMCRQLGDVFTEEKFRYMCILSGCDYLSSLRGIGLAKACKVLRLANNPDIVKVIKKIGHYLKMNITVPEDYINGFIRANNTFLYQLVFDPIKRKLIPLNAYEDDVDPETLSYAGQYVDDSIALQIALGNKDINTFEQIDDYNPDTAMPAHSRSHSWDDKTCQKSANVSSIWHRNYSPRPESGTVSDAPQLKENPSTVGVERVISTKGLNLPRKSSIVKRPRSCSSDSTDCVSNKVSIQPLDETAVTDKENNLHESEYGDQEGKRLVDTDVARNSSDDIPNNHIPGDHIPDKATVFTDEESYSFESSKFTRTISPPTLGTLRSCFSWSGGLGDFSRTPSPSPSTALQQFRRKSDSPTSLPENNMSDVSQLKSEESSDDESHPLREEACSSQSQESGEFSLQSSNASKLSQCSSKDSD
modifications: 35S-cysteine label

tested on: PCNA replication foci in NIH3T3 cells; assay: not given; format: cell-based, murine; conditions: CFP channel (CFP-PCNA) in cells co-expressing the hEXO1 protein; early S-phase foci; 50 co-transfected cells
How it was run: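 Murine NIH3T3 cells were kept in DMEM with 10% FBS and penicillin/streptomycin at 37 °C, 10% CO₂. Cells (2*10⁵ per glass-bottom dish) were seeded 24 h before ExGen500 co-transfection with 3 μg total plasmid (CFP-PCNA plus YFP fusion). Confocal imaging at 24–48 h. Co-transfected cells were counted and binned by pattern, e.g. "no foci" (diffuse CFP-PCNA, diffuse nuclear YFP).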

| Molecule | Small foci (CFP-PCNA) [%] |
| --- | --- |
| B1 | 22 |
| B2 | 34 |
| B3 | 28 |

same assay, conditions: CFP channel (CFP-PCNA) in cells co-expressing the hEXO1 protein; late S-phase foci; 50 co-transfected cells

| Molecule | Large foci (CFP-PCNA) [%] |
| --- | --- |
| B1 | 8 |
| B2 | 0 |
| B3 | 0 |

same assay, conditions: CFP channel (CFP-PCNA) in cells co-expressing the hEXO1 protein; mid S-phase foci; 50 co-transfected cells

| Molecule | Mid Foci (CFP-PCNA) [%] |
| --- | --- |
| B1 | 18 |
| B2 | 0 |
| B3 | 4 |

same assay, conditions: NIH3T3 cells co-expressing CFP-PCNA

| Molecule | effect of expression on S-phase distribution |
| --- | --- |
| B1 | no adverse effects on S-phase distribution |
| B2 | unable to detect replication foci in late S-phase |
| B3 | unable to detect replication foci in late S-phase |

same assay, conditions: NIH3T3 cells co-transfected with CFP-PCNA, 24–48 h

| Molecule | foci formation and co-localization with PCNA during S-phase |
| --- | --- |
| B4 | none of the variant proteins were able to form foci or co-localize with PCNA during S-phase |
| B1 | unable to form nuclear foci and does not co-localize with PCNA, at any time point during S-phase |
| B2 | to some extent are able to form S-phase foci in co-localization with PCNA |
| B3 | to some extent are able to form S-phase foci in co-localization with PCNA |
| B5 | unable to observe CFP-PCNA co-localized YFP-hMLH1 foci |
| B6 | none of the variant proteins were able to form foci or co-localize with PCNA during S-phase |

same assay, conditions: NIH3T3 cells, confocal imaging

| Molecule | sub-cellular localization |
| --- | --- |
| B4 | strictly nuclear |
| B6 | strictly nuclear |

tested on: hMLH1; assay: Interaction of hEXO1 variants with hMLH1; format: binding, human; conditions: GST-hMLH1 pull-down, 35S-labeled IVTT protein; Fig. S1

| Molecule | hMLH1 interaction |
| --- | --- |
| B7 | incapable of hMLH1 interaction |
